Sampled rows, rich in hits. Any-hit rate of the full collection: about 3.8%.
MC4R antag cAMP – blocks human MC4R cAMP signaling. AID 540295. MC4R-expressing cells, MTII-stimulated cAMP, LANCE TR-FRET. inhibition, % at 6.5 µM. P32245. actives 0.48% (n = 360,000);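 active = inhibition above its plate's cutoff, the mean of tested wells on that plate plus 3 SD, cut at about 29% in these data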;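 also: 0% = Melanotan II alone and 100% = Melanotan II plus saturating MCL0020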
Target sequence (P32245 whole entry, looked up): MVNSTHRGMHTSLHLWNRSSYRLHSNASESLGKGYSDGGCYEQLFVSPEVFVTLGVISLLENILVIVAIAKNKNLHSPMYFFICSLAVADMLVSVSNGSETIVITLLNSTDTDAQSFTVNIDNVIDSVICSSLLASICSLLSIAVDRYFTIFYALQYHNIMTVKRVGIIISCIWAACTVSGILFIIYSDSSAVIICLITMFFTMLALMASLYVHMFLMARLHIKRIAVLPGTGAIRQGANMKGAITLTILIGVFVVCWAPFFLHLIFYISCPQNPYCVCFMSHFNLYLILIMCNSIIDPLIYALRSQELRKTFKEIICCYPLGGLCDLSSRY
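system = U2OS cells with stable human MC4R expression | also added = Melanotan II challenge after compound preincubation | dosing = one concentration, 6.5 µM nominal | incubation = compound 30 min, challenge 1 h, detection 1 h | measured by = TR-FRET with Eu-cAMP and labeled anti-cAMP, 671 nm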
CSC inhib – cancer stem cell inhibition | inhibition, % at 7.5 µM | cancer stem cell-like cells viability, luminescence | actives 1.1% (n = 300,000); in the data active = inhibition above about 75%; tested in HMLE shEcad cells
Beta cell apopt – blocks beta cell apoptosis; INS-1E cytokine-induced death, ATP luminescence, 48 h; percent of positive-control rescue, neutral wells zero; protection from apoptosis, % (concentration not given with the values); actives 0.8% (n = 300,000); AID 435005;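 active = Every replicate reaches about 75%, or at least half do and their mean reaches it too, limit read from the data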;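 also: 0% = cytokine-treated negative control wells and 100% = positive control rescue; higher means more ATP so stronger rescue from cytokine killing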
MC4R barr agon – agonists of human melanocortin 4 receptor (MC4R) beta-arrestin; P32245; U2OS MC4R beta-arrestin complementation, luminescence; percent of melanotan II response, DMSO zero; activation, % at 8.9 µM; actives 0.98% (n = 360,000);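 active = activation above a per-plate cutoff, the mean activation of sample wells on that plate plus 3 SD, cut at about 8% in these data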
TMEM16A act – activates or potentiates the mouse TMEM16A chloride channel. actives 0.3% (n = 340,000). AID 623877. HEK293 TMEM16A/YFP-H148Q/I152L, iodide quench fluorescence; stronger effect = lower value. B-score at 10 µM. Q8BHY3;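 active = fluorescence-ratio B-score plate-corrected deviation score at least 3 library SD below zero, with starting fluorescence score within 5 deviations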;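 also: channel opened by trigger with iodide after compound preincubation; score built on the fluorescence ratio of max minus min over baseline; more negative score means more quench and so TMEM16A activation or potentiation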
ANO1 block – blocks the mouse calcium-activated chloride channel TMEM16A; Q8BHY3; HEK293 TMEM16A/YFP iodide influx fluorescence, ionomycin; normalized B-score (activity score, 25-100; higher = stronger inhibition) at 10 µM; actives 1.2% (n = 310,000); AID 588511;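 active = ratio plate-corrected score three or more library SD toward inhibition, starting fluorescence score within five deviations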;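 also: score derived from kinetic fluorescence span divided by baseline fluorescence per well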
MC4R barr conf – human MC4R beta-arrestin agonism confirmation. shares compounds with MC4R barr agon. U2OS MC4R beta-arrestin recruitment, luminescence; scaled DMSO 0%, Melanotan II 100%. activation, % at 8.9 µM. actives 31% (n = 2,400);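 active = mean activation across replicates above the hit cutoff set in the earlier primary screen, cut at about 8% in these data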
MOR DOR agonist – OPRM1-OPRD1 heterodimer agonism counter-screen; activation, % at 9.2 µM; U2OS PathHunter beta-arrestin, beta-gal luminescence; percent of deltorphin B response, DMSO zero; shares compounds with MC4R barr agon; actives 5.8% (n = 2,400);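 active = mean activation across replicates exceeds the hit threshold derived in the earlier primary screen, cut at about 18% in these data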;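 also: 100% = deltorphin B at 0.9 µM final and 0% = DMSO alone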
Starred values were filed as active, the others as inactive; i = inactive; . = no result shown.

SMILES	MC4R antag cAMP	CSC inhib	Beta cell apopt	MC4R barr agon	TMEM16A act	ANO1 block	MC4R barr conf	MOR DOR agonist
COCCCN1CCN(C2Cc3ccccc3Sc3ccc(Cl)cc32)CC1 (centres undefined)	2.9	4.8	1.9	12.8*	i	i	1.3	11.4
COC(=O)c1c(NC(=O)CN2CCN(Cc3ccc4c(c3)OCO4)CC2)sc(C)c1C	12.7	60.9	7.8	9.6*	i	i	7.7	12.6
COc1cc(/C=C/C(=O)OCC(=O)NCCc2ccc(F)cc2)ccc1OC(F)F	10.6	-15.1	-13.7	10.3*	i	.	2.9	3.6
CCOc1cc(/C=N/NC(=O)c2nn(C)cc2Br)ccc1OCc1ccccc1Cl	-8.6	.	24.1	12.0*	i	i	0.5	2.8
CCCc1cc(=O)oc2cc3oc(C)c(C)c3cc12	9.0	-10.0	-1.1	13.2*	i	i	4.4	5.0
O=C(O)c1nn(CCOc2cccc(Cl)c2)c(=O)c2ccccc12	4.9	9.0	-3.2	2.6	i	i	.	.
COC(=O)Cc1ccc(NC(=O)c2ccc3c(c2)C(=O)N(Cc2ccco2)C3=O)cc1	10.7	-9.9	4.8	5.1	i	i	.	.
C[C@H]1CN([C@@H](C)CO)C(=O)c2cc(Br)cnc2O[C@H]1CN(C)C(=O)C1CCC1	6.3	.	.	2.1	.	.	.	.
O=c1[nH]c(/C=C/c2cccc3ccccc23)nc2ccccc12	0.9	6.2	40.8	15.9*	i	i	1.5	1.8
Cc1ccnc(SCC(=O)Nc2oc(-c3ccccc3)c(-c3ccccc3)c2C#N)n1	1.2	4.7	9.1	16.7*	i	i	-1.4	4.0
CCOc1ccc(C(=O)COC(=O)c2nn(CC)c(=O)c3ccccc23)cc1	7.5	.	-0.7	0.0	i	.	.	.
Cc1ccc(-c2nc(Nc3ccc(O)cc3)c3ccccc3n2)cc1	13.1	73.1	-5.3	1.5	i	i	.	.
CCCCNC(=O)C1(C)CCCCN1C(=O)c1ccc(C#N)cc1 (centres undefined)	3.3	.	.	-1.6	.	.	.	.
Cc1nn(Cc2ccc(F)cc2)c2sc(C(=O)Nc3nccs3)cc12	3.2	37.4	10.6	13.5*	i	i	2.0	5.3
COc1ccc(-c2nsc(SCC(=O)Nc3cc(C)on3)n2)cc1	5.8	-4.4	-3.7	17.0*	i	i	-0.6	7.0
CCn1c(SCC(=O)Nc2ccc(NC(=O)c3ccco3)c(OC)c2)nc2ccccc2c1=O	15.4	4.5	3.1	17.8*	i	i	4.6	2.2
N#Cc1c2ccc(OCC(=O)NCc3ccco3)cc2n2ccccc12	12.1	11.9	0.3	14.5*	i	i	3.0	5.4
Cc1ccc(-c2[nH]ncc2/C=N/n2c(COc3ccccc3C)nc3ccccc3c2=O)cc1	4.4	-7.9	93.1*	18.8*	i	i	3.2	5.3
Cc1cc2oc(=O)cc(CN3CCCCC3C)c2cc1Cl (centres undefined)	3.4	-11.3	-1.6	1.2	i	i	.	.
Cc1[nH]c2ccccc2c1/C=N/Nc1nc(Nc2ccc(F)cc2)nc(N2CCOCC2)n1	13.6	69.2	4.1	0.3	i	i	.	.
Cc1cc(F)cc(-c2cc(C(=O)NCc3ccc(C(F)(F)F)cc3)[nH]n2)c1	7.4	.	.	14.2*	.	.	3.4	6.1
Cc1ccc(C)c(OCc2ccc(C(=O)NN)o2)c1	5.1	-6.5	1.0	14.5*	i	i	-2.7	1.6
COC(=O)C(Cc1ccc(O)cc1)NC(=O)Cn1cc(C)c(=O)[nH]c1=O (centres undefined)	0.9	.	.	0.7	.	.	.	.
CNC[C@H]1Oc2ccc(NC(=O)Nc3ccccc3)cc2CC(=O)N([C@H](C)CO)C[C@H]1C	6.9	-12.3	3.1	-1.0	i	.	.	.
COC(=O)Cc1ccc(OC2(C)CCN(Cc3ccc(-c4ccccn4)cc3)C2)cc1 (centres undefined)	8.0	.	.	1.6	.	.	.	.
SMILES	MC4R antag cAMP	CSC inhib	Beta cell apopt	MC4R barr agon	TMEM16A act	ANO1 block	MC4R barr conf	MOR DOR agonist
CCN1CCCC1CNC(=O)c1ccc2c(c1)NC(=O)/C(=C\c1ccc(C)cc1)S2 (centres undefined)	6.6	33.8	0.2	15.3*	i	i	13.1*	2.5
Cc1ccc(-c2ccc(/C=N\NC(=O)C3C(=O)NCC3c3ccccc3)o2)cc1Cl (centres undefined)	2.3	54.7	-5.8	12.5*	i	i	4.9	2.1
O=C(NCC(c1cccs1)N1CCOCC1)c1cc2ccccc2oc1=O (centres undefined)	1.0	4.2	3.3	-1.4	i	.	.	.
O=c1oc2ccccc2cc1-c1cn2ccccc2n1	-1.9	35.8	13.4	11.1*	i	i	1.3	5.0
O=C(Nc1ccc(Cl)c(Cl)c1)c1csc(-c2ccccc2)n1	3.6	-12.5	-6.6	19.8*	i	i	6.2	3.3
CSc1ccc(/C=C/C(=O)OCC(=O)c2ccc[nH]2)cc1	5.3	.	-4.3	21.6*	i	.	-1.0	6.3
O=C(Nc1cc(Cl)ccc1Cl)c1ccc(-c2ccccc2)cc1	-6.8	7.3	0.9	9.8*	i	i	5.3	8.5
O=C(O)CCCN1C(=O)/C(=C/c2cn(-c3ccccc3)nc2-c2cccs2)SC1=S	19.4	.	.	9.9*	i	.	6.1	1.0
CC(C)(C)S(=O)N1Cc2cc(=O)n(Cc3ccccc3)c(CCO)c2[C@H]1CCO (some centres undefined)	7.9	.	.	-1.9	.	.	.	.
CS(=O)(=O)Nc1ccccc1C(=O)Nc1cc(Cl)cc(Cl)c1	-0.8	58.9	63.9	-1.9	i	i	.	.
COCCNC(=O)c1cc(-c2ccc(-c3ccccc3)cc2)nc2ccccc12	-3.9	40.7	0.0	0.4	i	i	.	.
Cc1cc(C)c(Cn2c(=O)n(CCCC(=O)NCc3ccco3)c(=O)c3sccc32)c(C)c1	0.2	20.0	3.1	32.6*	i	i	-1.2	7.4
O=C(N/N=C/c1ccc(OCc2ccccc2)cc1)c1cccs1	0.8	9.9	-1.5	13.3*	i	i	20.1*	7.6
Cc1cc(N(C)C)cc(C)c1N=Nc1cc[n+]([O-])cc1	-16.8	.	.	-3.2	.	.	.	.
C/C(=C\c1ccco1)C1C(C#N)=C(N)Oc2n[nH]c(-c3ccc(C)cc3)c21 (centres undefined)	9.7	8.3	-19.6	15.6*	i	i	23.4*	10.9
CCCCC(=O)N(C)c1c(C)nc2ccc(C(=O)N(CC)CCN(C)C)cn12	6.0	.	.	-0.9	.	.	.	.
COc1ccccc1Nc1nnc(SCC(=O)NC(=O)Nc2ccc3c(c2)OCCO3)s1	5.4	-8.2	-9.9	17.4*	i	i	-0.8	3.2

Source: PubChem BioAssay (several laboratories)
